Results reported in article PMC3850770 (Chemical research in toxicology, 2012).
One block for each molecule: values may come before it.

Tests used:
[1] = molecular target: T1, P450 2W1 (Homo sapiens, UniProt Q8TAV3); experiment: Preliminary incubation with P450 2W1, products by HPLC-UV; format: in vitro ADME; details: recombinant human P450 2W1
T1 sequence (Q8TAV3 23-490): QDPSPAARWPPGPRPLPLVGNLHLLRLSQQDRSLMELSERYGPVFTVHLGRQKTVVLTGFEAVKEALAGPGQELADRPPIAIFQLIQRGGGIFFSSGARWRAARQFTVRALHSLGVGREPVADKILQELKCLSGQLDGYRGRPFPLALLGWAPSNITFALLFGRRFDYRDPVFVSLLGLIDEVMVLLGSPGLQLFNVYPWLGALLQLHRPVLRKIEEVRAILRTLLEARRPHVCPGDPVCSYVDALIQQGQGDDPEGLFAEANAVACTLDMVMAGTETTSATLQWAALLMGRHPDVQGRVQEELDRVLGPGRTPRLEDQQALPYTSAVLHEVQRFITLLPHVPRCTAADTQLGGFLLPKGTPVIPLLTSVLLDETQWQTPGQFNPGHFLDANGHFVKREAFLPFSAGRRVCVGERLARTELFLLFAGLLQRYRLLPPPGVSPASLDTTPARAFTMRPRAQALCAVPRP
How it was run: (§1)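 Recombinant human P450 at 0.3–0.8 μM, either in E. coli membranes or purified and reconstituted with 2-fold excess NADPH-P450 reductase plus 30 μM DLPC. Substrate 100 μM with NADPH-generating system in 0.10 M potassium phosphate, pH 7.4; 37 °C for 30–60 min. Extracted into 2 volumes CH2Cl2, residue taken up in CH3CN. Read by C18 HPLC with photodiode-array UV, acetonitrile/water gradient containing 0.5% formic acid.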

[2] = molecular target: T2, P450 2S1 (Homo sapiens, UniProt Q96SQ9); experiment: Preliminary incubation with P450 2S1, products by HPLC-UV; format: in vitro ADME; details: recombinant human P450 2S1
T2 sequence (Q96SQ9 1-504): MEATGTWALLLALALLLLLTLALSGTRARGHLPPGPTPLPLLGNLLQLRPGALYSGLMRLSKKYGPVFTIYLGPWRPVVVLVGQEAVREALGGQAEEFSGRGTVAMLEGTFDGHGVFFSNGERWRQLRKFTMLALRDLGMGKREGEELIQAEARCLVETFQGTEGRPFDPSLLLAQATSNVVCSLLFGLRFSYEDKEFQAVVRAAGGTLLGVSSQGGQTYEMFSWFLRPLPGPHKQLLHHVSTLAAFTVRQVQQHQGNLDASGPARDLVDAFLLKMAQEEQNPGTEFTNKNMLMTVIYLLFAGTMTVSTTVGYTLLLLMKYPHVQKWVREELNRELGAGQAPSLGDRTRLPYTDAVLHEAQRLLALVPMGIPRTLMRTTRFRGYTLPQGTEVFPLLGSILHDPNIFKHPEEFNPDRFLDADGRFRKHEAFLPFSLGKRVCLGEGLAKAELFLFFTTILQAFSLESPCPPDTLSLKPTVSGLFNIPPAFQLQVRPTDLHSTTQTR
How it was run: as §1

[3] = molecular target: T1, P450 2W1; experiment: Steady-state kinetics of P450 2W1-catalyzed oxidation; format: in vitro ADME
How it was run: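 Same P450 and NADPH-generating levels as qualitative incubations, in 0.10 M phosphate, pH 7.4. Substrate 0–200 μM, in duplicate, at 37 °C. With 2W1: 10 min (dimethoxyphenyl substrate) or 15 min (aminophenyl substrate); with 1A1: 15 and 25 min respectively. CH2Cl2 quench, benzothiazole internal standard added, extract quantified by HPLC-UV. Km and kcat from nonlinear regression.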

[4] = system: IGROV-1 cells; details: ref [12], [13]; cited from earlier work
[5] = molecular target: T3, P450 1A1 (Homo sapiens, UniProt P04798); experiment: Steady-state kinetics of P450 1A1-catalyzed oxidation; format: in vitro ADME; details: oxidation of 5F 203 to form 8a
T3 sequence (P04798 1-512): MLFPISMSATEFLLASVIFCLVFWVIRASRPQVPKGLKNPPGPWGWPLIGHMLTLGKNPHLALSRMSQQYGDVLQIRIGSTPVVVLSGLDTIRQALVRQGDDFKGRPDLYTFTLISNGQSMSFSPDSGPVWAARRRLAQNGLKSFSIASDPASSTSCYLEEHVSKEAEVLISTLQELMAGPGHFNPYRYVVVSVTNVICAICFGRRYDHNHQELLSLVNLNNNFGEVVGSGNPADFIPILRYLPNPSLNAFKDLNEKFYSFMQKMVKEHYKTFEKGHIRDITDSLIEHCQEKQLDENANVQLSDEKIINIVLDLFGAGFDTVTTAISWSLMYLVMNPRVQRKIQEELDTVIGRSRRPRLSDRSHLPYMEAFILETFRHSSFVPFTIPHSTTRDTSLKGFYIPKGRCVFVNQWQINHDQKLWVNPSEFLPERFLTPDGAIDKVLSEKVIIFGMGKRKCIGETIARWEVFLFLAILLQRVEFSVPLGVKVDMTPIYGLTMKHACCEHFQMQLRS

[6] = system: MDA 468 cells; details: ref [12], [13]; cited from earlier work
[7] = system: P450 2W1, P450 1A1, or human liver microsomes; experiment: GSH adduct formation from oxidation products; format: in vitro ADME; details: 5 mM GSH, 100 μM substrate, LC-MS
How it was run: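 P450 2W1 or 1A1 in E. coli membranes, or human liver microsomes pooled from ten donors, at 0.50 μM with 100 μM substrate, 5 mM GSH and 4 μg mL−1 catalase. Incubated 12–15 h at 37 °C, stopped with 2 volumes CH3CN; supernatant analysed by ESI+ LC-MS.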

[8] = system: MCF-7 cells; details: ref [12], [13]; cited from earlier work
[9] = system: colon, lung, and breast cancer cell lines; details: ref [19]; cited from earlier work
[10] = system: dGuo; experiment: dGuo adduct formation with synthetic 10; details: after Ac2O activation, 37 °C under argon 2 h, LC-MS m/z 524
[11] = Solubility in organic solvents; format: physicochemical; details: in CHCl3 and CH3OH
[12] = substrate: COc1ccc(-c2nc3cc(F)ccc3s2)cc1OC; experiment: Steady-state kinetics of P450 1A1-catalyzed oxidation; format: in vitro ADME, human; details: other: P450 1A1, substrate GW 610, product 4c; pH 7.4; 37.0 °C
[13] = substrate: Cc1cc(-c2nc3cc(F)ccc3s2)ccc1N; experiment: as above; format: in vitro ADME, human; details: pH 7.4, 37.0 °C
[14] = other: P450 1A1, substrate 5F 203, product 8a
[15] = other: P450 1A1, substrate 5F 203, product 8b

Molecule: c1ccc(-c2nc3ccccc3s2)cc1 [2-phenylbenzothiazole, reference compound]
product formation on incubation with P450 2W1 [1]: No products were observed
product formation on incubation with P450 2S1 [2]: No products were observed

Molecule: Cc1cc(-c2nc3cc(F)ccc3s2)ccc1N [5F 203, 2-(4-Amino-3-methylphenyl)-5-fluorobenzothiazole]
kcat ([3]; P450 2W1, substrate 5F 203, product 8a): 0.0158 ± 0.0017 s⁻¹
kcat ([3]; P450 2W1, substrate 5F 203, product 10): 0.00933 ± 0.001 s⁻¹
Km at 15 min ([3]; human, pH 7.4, Km, P450 2W1, substrate 5F 203, product 8a): 31 ± 11 µM
Km at 15 min ([3]; human, pH 7.4, Km, P450 2W1, substrate 5F 203, product 10): 35 ± 12 µM
GI50 [4]: < 1 nM
product formation on incubation with P450 2W1 [1]: Products were formed
efficiency of P450 1A1 relative to P450 2W1 [5]: ~ 2 fold
GI50 [6]: < 1 nM
GSH conjugate formation [7]: detected
product formation on incubation with P450 2S1 [2]: no products were observed
GI50 [8]: < 1 nM

B1: P450 1A1 (Homo sapiens) (protein)
chain: MLFPISMSATEFLLASVIFCLVFWVIRASRPQVPKGLKNPPGPWGWPLIGHMLTLGKNPHLALSRMSQQYGDVLQIRIGSTPVVVLSGLDTIRQALVRQGDDFKGRPDLYTFTLISNGQSMSFSPDSGPVWAARRRLAQNGLKSFSIASDPASSTSCYLEEHVSKEAEVLISTLQELMAGPGHFNPYRYVVVSVTNVICAICFGRRYDHNHQELLSLVNLNNNFGEVVGSGNPADFIPILRYLPNPSLNAFKDLNEKFYSFMQKMVKEHYKTFEKGHIRDITDSLIEHCQEKQLDENANVQLSDEKIINIVLDLFGAGFDTVTTAISWSLMYLVMNPRVQRKIQEELDTVIGRSRRPRLSDRSHLPYMEAFILETFRHSSFVPFTIPHSTTRDTSLKGFYIPKGRCVFVNQWQINHDQKLWVNPSEFLPERFLTPDGAIDKVLSEKVIIFGMGKRKCIGETIARWEVFLFLAILLQRVEFSVPLGVKVDMTPIYGLTMKHACCEHFQMQLRS
Km [12]: 10 ± 3 µM
kcat [12]: 0.00617 ± 0.0005 s⁻¹
kcat/Km [12]: 600 ± 167 M⁻¹ s⁻¹
Km [13, 14]: 32 ± 9 µM
kcat [13, 14]: 0.0283 ± 0.00333 s⁻¹
kcat/Km [13, 14]: 900 ± 333 M⁻¹ s⁻¹
Km [13, 15]: 29 ± 8 µM
kcat [13, 15]: 0.0517 ± 0.005 s⁻¹
kcat/Km [13, 15]: 1830 ± 500 M⁻¹ s⁻¹

Continued, in another order:

kcat ([3]; P450 2W1, substrate GW 610, product 4c): 0.0633 ± 0.0067 s⁻¹
efficiency of P450 2W1 relative to P450 1A1 ([3]; formation of 4c from GW 610): 5 fold
Km at 10 min ([3]; human, pH 7.4, Km, P450 2W1, substrate GW 610, product 4c): 22 ± 7 µM
product formation on incubation with P450 2W1 [1]: Products were formed
GSH conjugate formation [7]: detected
product formation on incubation with P450 2S1 [2]: no products were observed
Molecule: COc1ccc(-c2nc3cc(F)ccc3s2)cc1OC [GW 610, 5-Fluoro-2-(3,4-dimethoxyphenyl)-benzothiazole]
GI50 [9]: < 0.1 nM

solubility [11]: very poor
Molecule: Cc1cc(-c2nc3cc(F)ccc3s2)ccc1NO [compound 10, 2-(4-Hydroxylamino-3-methylphenyl)-5-fluorobenzothiazole]
dGuo adduct formation [10]: consistent with a dGuo adduct of compound 10
